Measurements: ChEMBL document CHEMBL3244124, “Synthesis of 2-substituted primaquine analogues as potential antimalarials” (J Med Chem, 1978)
Active and inactive are the calls of the source. No cut-off for these calls is given here.

Key:
Plasmodium berghei [1] = experiment: Antimalarial activity against blood stage of Plasmodium berghei infected in mouse assessed as increase in mean survival time at 80 mg/kg, sc; format: functional; details: route subcutaneous
Leishmania donovani [2] = experiment: Antileishmanial activity against Leishmania donovani infected in hamster assessed as inhibition of parasitemia at 52 mg/kg/day, im bid administered for 4 days relative to control; format: functional; details: 96 h, route intramuscular
Summary of the method: (§1)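 Hamsters infected with Leishmania donovani were assessed in an 8-day test. Seven animals per drug level received 208, 52 or 13 mg/kg/day. Percent suppression of parasites was calculated against infected, untreated controls (seven to ten animals). Glucantime index G = SD90 of Glucantime / SD90 of the new drug, where SD90 is the dose giving 90% parasite suppression.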

Mus musculus [3] = experiment: Toxicity in mouse infected with blood stage of Plasmodium berghei assessed as mortality at 160 mg/kg, sc measured on day 1; format: organism-based; design: dose 160 mg/kg, route subcutaneous; details: in vivo
Plasmodium berghei [4] = experiment: Antimalarial activity against blood stage of Plasmodium berghei infected in mouse assessed as increase in mean survival time at 160 mg/kg, sc; format: functional; details: route subcutaneous
Mus musculus [5] = experiment: Toxicity in mouse infected with blood stage of Plasmodium berghei assessed as mortality at 320 mg/kg, sc measured on day 5; format: organism-based; design: dose 320 mg/kg, route subcutaneous; details: in vivo
Summary of the method: (§2)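 P. berghei-infected mice, five per group, after subcutaneous dosing. Deaths occurring 2 to 5 days after drug administration are scored as drug toxicity rather than infection.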

Mus musculus [6] = experiment: Toxicity in mouse infected with blood stage of Plasmodium berghei assessed as mortality at 640 mg/kg, sc measured on day 5; format: organism-based; design: dose 640 mg/kg, route subcutaneous; details: in vivo; summary of the method: as §2
Mus musculus [7] = experiment: Toxicity in mouse infected with blood stage of Plasmodium berghei assessed as mortality at 320 mg/kg, sc measured on day 2; format: organism-based; design: dose 320 mg/kg, route subcutaneous; details: in vivo; summary of the method: as §2
Leishmania donovani [8] = experiment: Potency index, ratio of glucantime to compound for antileishmanial activity against Leishmania donovani infected in hamster assessed as 90% suppression of parasitemia at 208 mg/kg/day, im bid administered 4 days measured for 8 days; format: functional; details: route intramuscular; summary of the method: as §1
[9] = test system: Trypanosoma brucei rhodesiense; experiment: Antitrypanosomal activity against blood stage of Trypanosoma rhodesiense infected in mouse; format: functional, organism-based
Mus musculus [10] = experiment: Toxicity in mouse infected with blood stage of Plasmodium berghei assessed as mortality at 640 mg/kg, sc measured on day 3; format: organism-based; design: dose 640 mg/kg, route subcutaneous; details: in vivo; summary of the method: as §2
Plasmodium berghei [11] = experiment: Antimalarial activity against blood stage of Plasmodium berghei infected in mouse assessed as increase in mean survival time at 640 mg/kg, sc; format: functional; details: route subcutaneous
Plasmodium berghei [12] = experiment: Antimalarial activity against blood stage of Plasmodium berghei infected in mouse assessed as increase in mean survival time at 320 mg/kg, sc; format: functional; details: route subcutaneous
Plasmodium cynomolgi = experiment: Antimalarial activity against sporozoite stage of Plasmodium cynomolgi infected in rhesus monkey assessed as radical curative activity measured for 90 days; format: functional, organism-based
Mus musculus [13] = experiment: Toxicity in mouse infected with blood stage of Plasmodium berghei assessed as mortality at 160 mg/kg, sc measured on day 2; format: organism-based; design: route subcutaneous, dose 160 mg/kg; details: in vivo; summary of the method: as §2
Schistosoma mansoni = experiment: Antiparasitic activity against Schistosoma mansoni infected in mouse assessed as survival up to 49 days at 1280 mg/kg, sc administered through peanut oil on day 2 post infection; format: functional, organism-based; design: dose 1280 mg/kg
Mus musculus [14] = experiment: Toxicity in mouse infected with blood stage of Plasmodium berghei assessed as mortality at 80 to 640 mg/kg, sc measured for 5 days; format: organism-based; design: dose 80-640 mg/kg, route subcutaneous; details: in vivo, 120 h; summary of the method: as §2
Leishmania donovani [15] = experiment: Potency index, ratio of glucantime to compound for antileishmanial activity against Leishmania donovani infected in hamster assessed as 90% suppression of parasitemia at 3.25 mg/kg/day, im bid administered 4 days measured for 8 days; format: functional; details: route intramuscular
Leishmania donovani [16] = experiment: Potency index, ratio of glucantime to compound for antileishmanial activity against Leishmania donovani infected in hamster assessed as 90% suppression of parasitemia at 13 to 208 mg/kg/day, im bid administered 4 days measured for 8 days; format: functional; details: route intramuscular; summary of the method: as §1
Leishmania donovani [17] = experiment: Potency index, ratio of glucantime to compound for antileishmanial activity against Leishmania donovani infected in hamster assessed as 90% suppression of parasitemia at 13 mg/kg/day, im bid administered 4 days measured for 8 days; format: functional; details: route intramuscular; summary of the method: as §1
Mus musculus [18] = experiment: Toxicity in mouse infected with blood stage of Plasmodium berghei assessed as mortality at 640 mg/kg, sc measured on day 2; format: organism-based; design: dose 640 mg/kg, route subcutaneous; details: in vivo; summary of the method: as §2

| SMILES | Survival (Plasmodium berghei [1]) | Survival (Plasmodium berghei [4]) | Activity (Mus musculus [5]) | Activity (Mus musculus [6]) | Survival (Plasmodium berghei [11]) | Survival (Plasmodium berghei [12]) | Activity (Plasmodium cynomolgi) | Activity (Mus musculus [13]) | further results |
| --- | --- | --- | --- | --- | --- | --- | --- | --- | --- |
| COc1cc(NC(C)CCCN)c2nc(N(C)C)ccc2c1.O=C(O)/C=C/C(=O)O (stereo unspecified) | 4.9 days | 5.2 days | Toxic | Toxic | – | – | – | – | inhibition in vivo at 52 mg/kg/day (Leishmania donovani [2]): 99%; Activity (Mus musculus [3]): Toxic |
| COc1cc(NC(C)CCCN)c2nc(Cl)ccc2c1.O=C(O)/C=C\C(=O)O (stereo unspecified) | 1.2 days | 3 days | – | – | 5.5 days | 4 days | inactive | Toxic | Activity (Mus musculus [7]): Toxic; Ratio (Leishmania donovani [8]): 0.3; Activity [9]: inactive; Activity (Mus musculus [10]): Toxic |
| CCc1ccc2cc(OC)cc(NC(C)CCCN)c2n1.O=C(O)/C=C\C(=O)O (stereo unspecified) | 6.7 days | 8.3 days | – | – | 13.9 days | 9.9 days | inactive | – | Activity (Schistosoma mansoni): inactive; Activity (Mus musculus [14]): Non-toxic; Ratio (Leishmania donovani [15]): 10 |
| COc1cc(NC(C)CCCN)c2ncccc2c1 (stereo unspecified) [PRIMAQUINE] | 9.4 days | 10.8 days | Toxic | Toxic | – | – | – | Toxic | Ratio (Leishmania donovani [16]): 0.96 |
| COc1cc(NC(C)CCCN)c2nc(N)ccc2c1.O=C(O)/C=C\C(=O)O (stereo unspecified) | – | – | – | – | – | – | – | – | Activity (Schistosoma mansoni): inactive; Ratio (Leishmania donovani [16]): 0 |
| COc1cc(NC(C)CCCN)c2nc(OC)ccc2c1.O=C(O)/C=C\C(=O)O (stereo unspecified) | 6.1 days | 7.9 days | Toxic | Toxic | – | – | inactive | – | Ratio (Leishmania donovani [17]): 2.4; Activity (Mus musculus [3]): Toxic |
| C=Cc1ccc2cc(OC)cc(NC(C)CCCN)c2n1.O=C(O)/C=C/C(=O)O (stereo unspecified) | 2.9 days | 3.3 days | – | – | 7.9 days | 5.3 days | – | Toxic | Activity (Mus musculus [7]): Toxic; Activity (Mus musculus [18]): Toxic |
